This passage reports Average consumed results from ChEMBL document CHEMBL1122018, “Synthesis and orexigenic activity of some 1-methyl-4-piperidylidene-Substituted pyrrolo[2,1-g][3] benzazepine and dibenzocycloheptene derivatives” (1982).

Holding throughout (assay type): functional
In assay [1] the test system is Felis catus. Kind of assay: Average food consumed at the dose of 0.50 mg/kg (po) using 10 cats per dose level at 30 min (control day/ test day); 13/68. To be noted: dose 0.5 mg/kg. An outline of the steps: (§1)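 Cats given test compound suspended in 1% methylcellulose, or 1% methylcellulose placebo, by gavage 30 min before a preweighed test meal. Food was offered in surplus for 3 h, and intake was found by reweighing at 30, 60 and 180 min. Ten cats per dose, each dosed no more than once weekly. Test-day intake was compared with the preceding control day by two-tailed paired t test (p < 0.05); values are mean ± SD.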

For assay [2], the system named is Felis catus. Kind of assay: Average food consumed at the dose of 0.25 mg/kg (po) using 10 cats per dose level at 60 min (control day/ test day); 31/66. The method in brief:
as §1

Assay [3] has as its system Felis catus. The assay can be described thus: Average food consumed at the dose of 0.063 mg/kg (po) using 10 cats per dose level at 30 min (control day/ test day); 17/57.
Assay [4] deals with Felis catus. The assay can be described thus: Average food consumed at the dose of 0.25 mg/kg (po) using 10 cats per dose level at 180 min (control day/ test day); 41/138.
In assay [5] the test system is Felis catus. Kind of assay: Average food consumed at the dose of 0.50 mg/kg (po) using 10 cats per dose level at 60 min (control day/ test day); 33/124. To be noted: dose 0.5 mg/kg. The method in brief: as §1
Assay [6] has as its system Felis catus. Kind of assay: Average food consumed at the dose of 0.25 mg/kg (po) using 10 cats per dose level at 180 min (control day/ test day); 30/169.
Assay [7] has as its system Felis catus. The assay can be described thus: Average food consumed at the dose of 0.063 mg/kg (po) using 10 cats per dose level at 60 min (control day/ test day); 18/98.
Assay [8] has as its system Felis catus. Kind of assay: Average food consumed at the dose of 0.25 mg/kg (po) using 10 cats per dose level at 30 min (control day/ test day); 24/129.
The test system of assay [9] is Felis catus. The assay can be described thus: Average food consumed at the dose of 0.25 mg/kg (po) using 10 cats per dose level at 180 min (control day/ test day); 25/236.
For assay [10], the system named is Felis catus. The assay can be described thus: Average food consumed at the dose of 0.25 mg/kg (po) using 10 cats per dose level at 60 min (control day/ test day); 31/179. The method in brief: as §1
Assay [11] has as its system Felis catus. The assay can be described thus: Average food consumed at the dose of 0.25 mg/kg (po) using 10 cats per dose level at 30 min (control day/ test day); 17/76.
For assay [12], the system named is Felis catus. Kind of assay: Average food consumed at the dose of 0.50 mg/kg (po) using 10 cats per dose level at 30 min (control day/ test day); 30/147. To be noted: dose 0.5 mg/kg. The method in brief: as §1
Assay [13] has as its system Felis catus. Kind of assay: Average food consumed at the dose of 0.031 mg/kg (po) using 10 cats per dose level at 30 min (control day/ test day); 20/55.
In assay [14] the test system is Felis catus. The assay can be described thus: Average food consumed at the dose of 0.50 mg/kg (po) using 10 cats per dose level at 180 min (control day/ test day); 16/141. To be noted: dose 0.5 mg/kg. The method in brief: as §1
The test system of assay [15] is Felis catus. The assay can be described thus: Average food consumed at the dose of 0.25 mg/kg (po) using 10 cats per dose level at 30 min (control day/ test day); 32/66. The method in brief: as §1
Assay [16] concerns Felis catus. Kind of assay: Average food consumed at the dose of 0.50 mg/kg (po) using 10 cats per dose level at 180 min (control day/ test day); 34/273. To be noted: dose 0.5 mg/kg. The method in brief:
as §1

Assay [17] concerns Felis catus. Kind of assay: Average food consumed at the dose of 0.25 mg/kg (po) using 10 cats per dose level at 60 min (control day/ test day); 25/109. An outline of the steps: as §1
Assay [18] deals with Felis catus. The assay can be described thus: Average food consumed at the dose of 0.031 mg/kg (po) using 10 cats per dose level at 180 min (control day/ test day); 27/159.
In assay [19] the test system is Felis catus. Kind of assay: Average food consumed at the dose of 0.50 mg/kg (po) using 10 cats per dose level at 180 min (control day/ test day); 36/188. To be noted: dose 0.5 mg/kg. An outline of the steps: as §1
In assay [20] the test system is Felis catus. Kind of assay: Average food consumed at the dose of 0.50 mg/kg (po) using 10 cats per dose level at 60 min (control day/ test day); 19/96. To be noted: dose 0.5 mg/kg. The method in brief: as §1
Assay [21] relates to Felis catus. Kind of assay: Average food consumed at the dose of 0.50 mg/kg (po) using 10 cats per dose level at 60 min (control day/ test day); 34/203. To be noted: dose 0.5 mg/kg. The method in brief:
as §1

For assay [22], the system named is Felis catus. Kind of assay: Average food consumed at the dose of 0.063 mg/kg (po) using 10 cats per dose level at 180 min (control day/ test day); 17/166.
The test system of assay [23] is Felis catus. Kind of assay: Average food consumed at the dose of 0.50 mg/kg (po) using 10 cats per dose level at 30 min (control day/ test day); 35/108. To be noted: dose 0.5 mg/kg. An outline of the steps: as §1
Assay [24] relates to Felis catus. Kind of assay: Average food consumed at the dose of 0.031 mg/kg (po) using 10 cats per dose level at 60 min (control day/ test day); 17/79.

As to `CN1CCC(=C2c3ccccc3C=Cc3ccc(C(=O)O)cc32)CC1`, the Average consumed was 71 g in the assay on Felis catus [1]; 86 g in the assay on Felis catus [2]; 68 g with Felis catus [3]; 137 g in the assay on Felis catus [4]; 102 g in the assay on Felis catus [5]; 133 g with Felis catus [6]. For the same compound, the Average consumed came out at 94 g in the assay with Felis catus [7]; 108 g in the assay on Felis catus [8]; 191 g in the assay with Felis catus [9]; 147 g in the assay on Felis catus [10]; 62 g with Felis catus [11]; 116 g with Felis catus [12]. The Average consumed in the assay on Felis catus [13] turned out to be 68 g; in the assay on Felis catus [14] it was 125 g; with Felis catus [15], 68 g; in the assay with Felis catus [16], 219 g; with Felis catus [17] it was 90 g; in the assay on Felis catus [18] it was 157 g. Besides, the Average consumed in the assay with Felis catus [19] was found to be 149 g; in the assay with Felis catus [20] it was 94 g; in the assay with Felis catus [21] it was 160 g; in the assay with Felis catus [22], 159 g; in the assay with Felis catus [23], 72 g; with Felis catus [24] it was 95 g.
